Data set [1] can be described thus: Inhibition of HCV NS3/4A helicase by FRET assay. Also on record: species or system Hepacivirus hominis. A digest of the protocol:
(§1)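 His-tagged NS3/4A (0.9 µg) preincubated with compound on ice for 15 min. Fluorescence (ex 485/em 518 nm) followed continuously and end-point minus start normalized to DMSO. Screened at 100 µM final.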

Data set [2] has as its system Hepacivirus hominis. Nature of the data set: Inhibition of HCV NS3/4A helicase at 100 uM by FRET assay. In short, it runs like this: as §1
Data set [3] deals with Hepacivirus hominis. Nature of the data set: Inhibition of HCV NS3/4A helicase assessed as blockade of ssRNA formation form dsRNA at 100 uM by PAGE.
In data set [4] the test system is Hepatitis C virus. The data set is described as follows: Antiviral activity against HCV1b infected in human Ava5/Huh7 cells by replicon-cell assay. Format: functional, organism-based, Hepacivirus hominis. The settings on record: genotype 1b. Background: A replicon is a self-replicating genome or part of one, used to study replication in cells.
Data set [5] can be described thus: Inhibition of ATPase activity of HCV NS3/4A helicase by autoradiography. The arrangement: species or system Hepacivirus hominis. A digest of the protocol: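 ATP hydrolysis measured in 20 mM HEPES-KOH pH 7.0, 1.5 mM MgCl2, 2 mM DTT and 0.1 µg/mL poly-U, with [α-32P]ATP spanning 0.067-20 µM ATP. Reaction started by adding His-tagged NS3/4A (0.45 µg) and stopped with EDTA after 5 min. Products separated by PEI-cellulose TLC in 0.375 M K2PO4 pH 3.5 and quantified by autoradiography.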

A short description of data set [6]: Cytotoxicity against human HuH7 cells. Type of data set: cell-based, Huh-7.
A short description of data set [7]: Ratio of CC50 for human HuH7 cells to EC50 for HCV1b. The arrangement: species or system Huh-7.
In data set [8] the test system is Hepacivirus hominis. Nature of the data set: Inhibition of HCV NS3/4A helicase assessed as blockade of dsRNA binding to enzyme by gel mobility shift assay. In short, it runs like this: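 Gel mobility shift. NS3/4A (0.45 µg) preincubated with 100 µM compound in helicase buffer without ATP for 5 min at 37 °C. Then 0.66 pmol isotope-labeled partial dsRNA added for 15 min more. Complexes resolved on 4% polyacrylamide containing 5% glycerol and visualized by autoradiography.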

Data set [9] is described as follows: Cytotoxicity against human Ava5/Huh7 cells assessed as reduction in cell growth at 5 uM after 5 days in presence of polypeptide synthesis blocker G418. Type of data set: cell-based. The arrangement: scale not given: the % may be the effect or the level left. The settings on record: ava5/huh7, 120 h.
The nature of data set [10]: Cytotoxicity against human Ava5/Huh7 cells assessed as reduction in cell growth at 5 uM after 5 days in absence of polypeptide synthesis blocker G418. Type of data set: cell-based. Also on record: scale not given: the % may be the effect or the level left. The settings on record: ava5/huh7, 120 h.
For data set [11], the system named is Hepatitis C virus. The data set is described as follows: Antiviral activity against HCV1b infected in human Ava5/Huh7 cells assessed as decrease in viral RNA level at 5 to 10 uM after 2 days by RT-PCR relative to control. The arrangement: scale not given: the % may be the effect or the level left. Format: functional, Hepacivirus hominis, genotype 1b. A digest of the protocol: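 Ava.5/Huh-7 replicon cells (genotype 1b) seeded and grown 24 h in G-418-free DMEM, then exposed to 5, 10 or 20 µM compound for 24 or 48 h. Total RNA extracted and 1 µg reverse-transcribed with random decamers. SYBR Green real-time PCR run 40 cycles. HCV signal normalized to GAPDH and expressed relative to untreated replicon cells set at 1.0. Triplicate, averaged.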

The results in this text go back to ChEMBL document CHEMBL1138524, “Structure-based discovery of triphenylmethane derivatives as inhibitors of hepatitis C virus helicase” (J Med Chem, 2009).

pEC50, pIC50: −log10 of the molar value. Active and inactive are the calls of the source. The rule behind the calls is not given here.

A word on the pIC50: it is the IC50 on a negative log10 scale, so that one unit is a factor of ten. `CC(C)(c1ccc(O)cc1)c1ccc(C(C)(C)c2ccc(O)cc2)cc1`: the pIC50 in data set [1] was 4.22.

Broadly, the inhibition is the change of the read-out against control, counted positive when it falls. For the compound `CC(c1ccccc1)(c1ccc(O)cc1)c1ccc(O)cc1`, the inhibition in the data set with Hepacivirus hominis [2] turned out to be 43%.

Broadly, the pEC50 is −log10 of the EC50, conventionally taken in molar units. The CC50 is the concentration at which the toxic effect on the cells reaches its halfway point. On to `CC(C)(c1ccc(O)cc1)c1ccc(C(C)(c2ccc(O)cc2)c2ccc(O)cc2)cc1`, for which the results for the negative logarithm of the IC50 (pIC50) in [1] and in data set [5] were 4.86 and 4.59, respectively. The result in the data set on Hepacivirus hominis [3] was Active. This compound also showed a pEC50 in the data set on Hepatitis C virus [4] of 5.08. The compound further came in with a half-maximal cytotoxic concentration (CC50) in data set [6] of 12.7 µM. In addition, in data set [7], the “Ratio CC50/EC50” value is listed as 1.51. Besides, in the data set on Hepacivirus hominis [8], the Activity result is “Dose-dependent effect”.

On to `CC(C)(c1ccc(C(C)(c2ccc(O)c(Br)c2)c2ccc(O)c(Br)c2)cc1)c1ccc(O)c(Br)c1`, for which the negative-log IC50 (pIC50) in data set [1] was 5.00. Further, the Activity in data set [9] was found to be 50%; in data set [10] it was 20%; with Hepatitis C virus [11], 40%. This compound also gave a pEC50 with Hepatitis C virus [4] of 5.57. Moreover, the CC50 in data set [6] came out at 10.5 µM. For the same compound, in [7], the “Ratio CC50/EC50” value came to 3.86.

In the case of `CC(c1ccc(O)cc1)(c1ccc(O)cc1)c1ccc(O)cc1`, the inhibition with Hepacivirus hominis [2] was found to be 39%.

The compound `COc1ccc(C(C)(C)c2ccc(C(C)(c3ccc(OC)cc3)c3ccc(OC)cc3)cc2)cc1` came in with an inhibition with Hepacivirus hominis [2] of 15%.

Take `CC(c1ccccc1)(c1ccc(Oc2ccc([N+](=O)[O-])cc2)cc1)c1ccc(Oc2ccc([N+](=O)[O-])cc2)cc1`: the inhibition in the data set on Hepacivirus hominis [2] is 0%.

`O=C(O)c1cc(Nc2ccc(C(Cl)(c3ccccc3)c3ccc(Nc4ccc(Cl)c(C(=O)O)c4)cc3)cc2)ccc1Cl`: the pIC50 in data set [1] is 4.53; in data set [5] it was 4.60. The result in the data set with Hepacivirus hominis [3] was Active. The compound also gave a pEC50 with Hepatitis C virus [4] below 4.30. Moreover, in data set [6], the CC50 is above 50 µM. The Activity entry in the data set with Hepacivirus hominis [8] was “Dose-dependent effect”.

As to `O=S(=O)(O)c1ccc(N=C2C=CC(=C(c3ccc(Nc4cccc(S(=O)(=O)O)c4)cc3)c3ccc(Nc4cccc(S(=O)(=O)O)c4)cc3)C=C2)cc1`, the pIC50 was 4.40 in [1] and 4.62 in [5]. Further, the result in the data set with Hepacivirus hominis [3] was Active. Besides, the pEC50 in the data set with Hepatitis C virus [4] was below 4.30. Moreover, the CC50 in [6] was above 50 µM. The Activity result in the data set with Hepacivirus hominis [8] was “Dose-dependent effect”.

For the compound `Cc1cc([C@@](O)(c2ccc(Nc3ccccc3)cc2)c2ccc(Nc3ccc(S(=O)(=O)[O-])cc3)cc2)ccc1N.[Na+]`, the pIC50 in data set [1] is 4.90; in data set [5] it was below 4.00. Also, the result in the data set on Hepacivirus hominis [3] was inactive. In addition, the pEC50 with Hepatitis C virus [4] is 6.16. Moreover, the CC50 in [6] is 0.96 µM. In data set [7], the “Ratio CC50/EC50” value was found to be 1.39. For the same compound, the Activity result in the data set with Hepacivirus hominis [8] was “Dose-dependent effect”.

With `Nc1ccc(C(c2ccc(N)cc2)c2ccc(N)cc2)cc1`, in the data set on Hepacivirus hominis [2], the inhibition was found to be 30%.

`COc1ccc(-c2cc(-c3ccc(N(C)C)cc3)nc(NS(=O)(=O)c3ccc(N)cc3)n2)cc1` gave an inhibition in the data set on Hepacivirus hominis [2] of 46%.
